Results from ChEMBL document CHEMBL1125686, “(Benzoylphenyl)piperidines: a new class of immunomodulators” (1991).

How the values were obtained:
Format in all cases: functional
Mus musculus [1] = organism: Mus musculus; assay: Proliferation induced by the mitogen alone-PWM (control blastogenesis), in Mice cells at a dose of 10 ug/mL; set-up: unit not given here
Procedure, shortened: (§1)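 Splenocytes from female DBA/2 mice, 6–9 weeks old; red cells lysed with cold 0.17 M NH₄Cl. Cells plated at 5 × 10⁶ cells/mL in RPMI 1640 with 5% FCS, with compound (5–80 μg/mL range) and Con A, PWM or PHA at a batch-optimized concentration. Cultured 72 h at 37 °C, 5% CO₂, with [³H]thymidine for the final 24 h, read by scintillation. Triplicate wells; mean ± SD of three cultures.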

Mus musculus [2] = organism: Mus musculus; assay: Maximal proliferation induced in the presence of the mitogen-PWM ( stimulated blastogenesis) in Mice cells at a dose of 10 ug/mL; set-up: unit not given here; procedure, shortened: as §1
Mus musculus [3] = assay: Proliferation induced by the mitogen alone-Concanavalin A (control blastogenesis), in mice cells dosed at 5 ug/mL; set-up: unit not given here; procedure, shortened: as §1
Mus musculus [4] = assay: Maximal proliferation induced in the presence of the mitogen-Concanavalin A (stimulated blastogenesis) in mice cells dosed at 5 ug/mL; set-up: unit not given here; procedure, shortened: as §1
Mus musculus [5] = organism: Mus musculus; assay: Maximal proliferation induced in the presence of the mitogen-PHA ( stimulated blastogenesis) in Mice cells at a dose of 5 ug/mL; set-up: unit not given here; procedure, shortened: as §1
Mus musculus [6] = organism: Mus musculus; assay: Proliferation induced by the mitogen alone-PHA (control blastogenesis), in Mice cells at a dose of 5 ug/mL; set-up: unit not given here; procedure, shortened: as §1
Mus musculus [7] = assay: […] induction of Thyl+ antigen expression on murine bone marrow cells (Fraction A).(Treated)
Procedure, shortened: (§2)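 Bone marrow from female C57 BL/6 mice, 5–8 weeks old, separated on a discontinuous BSA gradient. Fraction A (lowest density) and fraction B (next lowest) resuspended at 10⁶ cells/mL in HBSS with 5% BSA. Cells incubated 24 h with one compound concentration, then stained directly with FITC anti-Thy1 and counted by epifluorescence microscopy. % Thy1⁺ cells recorded for treated and control cultures.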

Mus musculus [8] = assay: […] induction of Thyl+ antigen expression on murine bone marrow cells (Fraction B).(Control group); procedure, shortened: as §2
Mus musculus [9] = assay: […] induction of Thyl+ antigen expression on murine bone marrow cells (Fraction A).(Control group); procedure, shortened: as §2
Mus musculus [10] = assay: […] induction of Thyl+ antigen expression on murine bone marrow cells (Fraction B).(Treated); procedure, shortened: as §2
Mus musculus [11] = organism: Mus musculus; assay: Proliferation induced by the mitogen alone-PHA (control blastogenesis), in Mice cells at a dose of 7.5 ug/mL; procedure, shortened: as §1
Mus musculus [12] = organism: Mus musculus; assay: Maximal proliferation induced by the test compound in the presence of the mitogen-PHA ( stimulated blastogenesis) in Mice cells at a dose of 7.5 ug/mL; procedure, shortened: as §1
Mus musculus [13] = organism: Mus musculus; assay: Proliferation induced by the mitogen alone-PWM (control blastogenesis), in Mice cells at a dose of 20 ug/mL; procedure, shortened: as §1
Mus musculus [14] = organism: Mus musculus; assay: Maximal proliferation induced by the test compound in the presence of the mitogen-PWM ( stimulated blastogenesis) in Mice cells at a dose of 20 ug/mL; procedure, shortened: as §1
Mus musculus [15] = organism: Mus musculus; assay: Proliferation induced by the mitogen alone-PWM (control blastogenesis), in Mice cells at a dose of 80 ug/mL; set-up: unit not given here
Procedure, shortened: (§3)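 Splenocytes from female DBA/2 mice aged 6–9 weeks, red cells lysed with cold 0.17 M NH4Cl, cultured at 5 × 10⁶ cells/mL in RPMI 1640 with 5% FCS. Pokeweed mitogen added at a batch-adjusted optimal level, 72 h at 37 °C, 5% CO2. [³H]thymidine pulse for the final 24 h, then scintillation counting. Triplicates; mean ± SD of three cultures.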

Mus musculus [16] = organism: Mus musculus; assay: Maximal proliferation induced in the presence of the mitogen-PWM ( stimulated blastogenesis) in Mice cells at a dose of 80 ug/mL; set-up: unit not given here; procedure, shortened: as §1
Mus musculus [17] = organism: Mus musculus; assay: Maximal proliferation induced in the presence of the mitogen-PWM ( stimulated blastogenesis) in Mice cells at a dose of 40 ug/mL; set-up: unit not given here; procedure, shortened: as §1
Mus musculus [18] = organism: Mus musculus; assay: Proliferation induced by the mitogen alone-PWM (control blastogenesis), in Mice cells at a dose of 40 ug/mL; set-up: unit not given here; procedure, shortened: as §3
Mus musculus [19] = assay: […] induction of Thyl+ antigen expression on murine bone marrow cells at the concentration of 2.6 uM(Fraction B).(Control group); procedure, shortened: as §2
Mus musculus [20] = assay: […] induction of Thyl+ antigen expression on murine bone marrow cells at the concentration of 2.6 uM(Fraction B).(treated); procedure, shortened: as §2
Mus musculus [21] = assay: […] induction of Thyl+ antigen expression on murine bone marrow cells at the concentration of 2.6 uM(Fraction A).(treated); procedure, shortened: as §2
Mus musculus [22] = assay: […] induction of Thyl+ antigen expression on murine bone marrow cells at the concentration of 2.6 uM(Fraction A).(Control group); procedure, shortened: as §2

Compound | Proliferative response (Mus musculus [1]) | Proliferative response (Mus musculus [2]) | Proliferative response (Mus musculus [3]) | Proliferative response (Mus musculus [4]) | Proliferative response (Mus musculus [5]) | Proliferative response (Mus musculus [6]) | further results
CC1CCN(c2ccccc2C(=O)c2ccccc2)CC1 | 15.1 | 24.7 | 13.6 | 9 |  |  | 
CC1CCN(c2ccc(N)cc2C(=O)c2cccc(Cl)c2)CC1 | 102.8 | 105 | 316 | 343.8 | 40.9 | 40.2 | 
H-CSDAAVDVSSEITVKDLKEKKEVVEEAE-OH [THYMOSIN] |  |  |  |  |  |  | Differentiation (Mus musculus [7]): 21.9%; Differentiation (Mus musculus [8]): 6.3%; Differentiation (Mus musculus [9]): 10.8%; Differentiation (Mus musculus [10]): 9.4%
CC1CCN(c2ccc(Cl)cc2C(=O)c2ccc(Cl)cc2)CC1 |  |  | 55.6 | 68.7 |  |  | Proliferative response (Mus musculus [11]): 14.6; Proliferative response (Mus musculus [12]): 8.2
Cc1cc(C(=O)c2cc(N)ccc2N2CCC(C)CC2)cc(C)c1C |  |  | 152.6 | 206 |  |  | Proliferative response (Mus musculus [13]): 84.5; Proliferative response (Mus musculus [14]): 77.1
Cc1cccc(C(=O)c2cc(N)ccc2N2CCC(C)CC2)c1 | 98.8 | 135.9 | 389.9 | 414.1 | 62.4 | 47.9 | 
CC(C)(C)C1CCN(c2ccc(N)cc2C(=O)c2ccc(Cl)cc2)CC1 | 114.8 | 137.5 | 30.5 | 31.9 | 55 | 59.1 | 
CCC1CCN(c2ccc(N)cc2C(=O)c2ccc(Cl)cc2)CC1 | 88.7 | 114.6 | 319.5 | 348 | 37.4 | 30.4 | 
CC1CCN(c2ccc(N)cc2C(=O)c2ccc(F)cc2)CC1 |  |  | 268.2 | 165.6 |  |  | Proliferative response (Mus musculus [15]): 72.2; Proliferative response (Mus musculus [16]): 69.9
Nc1ccc(N2CCC(O)CC2)c(C(=O)c2ccc(Cl)cc2)c1 | 107.9 | 88.7 | 374.8 | 281.1 | 52.6 | 45 | 
CC1CCN(c2ccc(N)cc2C(=O)c2ccccc2Cl)CC1 |  |  | 150 | 165.5 |  |  | Proliferative response (Mus musculus [13]): 80; Proliferative response (Mus musculus [14]): 85.8
CC1CCN(c2ccc(N)cc2C(=O)c2ccccc2)CC1 |  |  | 188.1 | 167 |  |  | Proliferative response (Mus musculus [17]): 55.7; Proliferative response (Mus musculus [18]): 48.9
COc1ccc(C(=O)c2ccccc2N2CCC(C)CC2)cc1 | 20.8 | 15.5 | 127.5 | 165 |  |  | 
CC1CCCN(c2ccc(N(C)C)cc2C(=O)c2ccc(Cl)cc2)C1 (stereo unspecified) | 21.4 | 18.6 | 17.6 | 14.9 |  |  | 
CC1CCCN(c2ccc(N)cc2C(=O)c2ccc(Cl)cc2)C1 (stereo unspecified) |  |  | 124.4 | 141.6 |  |  | Differentiation (Mus musculus [19]): 3.8%; Differentiation (Mus musculus [20]): 5%; Proliferative response (Mus musculus [15]): 41.3; Differentiation (Mus musculus [21]): 6.7%; Proliferative response (Mus musculus [16]): 45; Differentiation (Mus musculus [22]): 5%
CC1CCN(c2ccc(N)cc2C(=O)c2cccc(C(F)(F)F)c2)CC1 | 79 | 79.9 | 332 | 297.7 | 36 | 34.3 | 
CC1CCN(c2ccc([N+](=O)[O-])cc2C(=O)c2ccc(Cl)cc2)CC1 |  |  | 160.9 | 93.7 |  |  | Proliferative response (Mus musculus [17]): 42.7; Proliferative response (Mus musculus [18]): 59.9
CC1CCN(c2ccc(N)cc2C(=O)c2ccc(Cl)c(Cl)c2)CC1 |  |  | 136.6 | 151.5 |  |  | Proliferative response (Mus musculus [15]): 48.4; Proliferative response (Mus musculus [16]): 64.4
Nc1ccc(N2CCCCC2)c(C(=O)c2ccc(Cl)cc2)c1 | 47.7 | 44.8 | 24.6 | 21.3 |  |  | 
CC1CCN(c2ccc(N)cc2C(=O)c2ccc(Cl)cc2Cl)CC1 | 105.5 | 115.9 | 280 | 246.2 | 46.4 | 46.7 | 
CC1CCN(c2ccccc2C(=O)c2ccc(Cl)cc2)CC1 |  |  | 92.7 | 62.7 |  |  | Proliferative response (Mus musculus [11]): 17.4; Proliferative response (Mus musculus [12]): 15.5
CC1CCN(c2ccc(N)cc2C(=O)c2ccc(Br)cc2)CC1 |  |  | 118.7 | 123.4 | 11.1 | 7 | Proliferative response (Mus musculus [17]): 56.4; Proliferative response (Mus musculus [18]): 40.5
COc1ccc(C(=O)c2cc(N)ccc2N2CCC(C)CC2)cc1OC |  |  | 137.4 | 158.4 |  |  | Proliferative response (Mus musculus [15]): 44.9; Proliferative response (Mus musculus [16]): 48.8
Cc1ccc(C(=O)c2cc(N)ccc2N2CCC(C)CC2)cc1 |  |  | 179.7 | 283.2 |  |  | Proliferative response (Mus musculus [17]): 48.9; Proliferative response (Mus musculus [18]): 53.8
Cc1ccc(C(=O)c2cc(N)ccc2N2CCC(C)CC2)c(C)c1 |  |  | 279.6 | 250 |  |  | Proliferative response (Mus musculus [15]): 68.8; Proliferative response (Mus musculus [16]): 61.5
CNc1ccc(N2CCC(C)CC2)c(C(=O)c2ccc(Cl)cc2)c1 | 20.3 | 19.5 | 18.2 | 21.3 |  |  | 
Nc1ccc(N2CCC(Cc3ccccc3)CC2)c(C(=O)c2ccc(Cl)cc2)c1 | 108.2 | 79.5 | 328 | 308 | 35.1 | 27.4 | 
COc1ccc(C(=O)c2cc(N)ccc2N2CCC(C)CC2)cc1 | 103.3 | 121.8 | 322.1 | 363.6 | 54.3 | 36.3 | 
